Data as given in PubChem BioAssay AID602194 (The Scripps Research Institute Molecular Screening Center, 2012).
Out of some 2,400 compounds screened, about 140 (5.8%) were called active. A selection follows. Values without a mark were called inactive.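 The calls were made as follows: active = mean activation across replicates exceeds the hit threshold derived in the earlier primary screen (cut at about 18% in these data); inactive = the rest.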

What follows are compounds tested against Mu-type opioid receptor (Homo sapiens) + Delta-type opioid receptor (Homo sapiens) (UniProt P35372+P41143) (assay: agonists of MOR-DOR heterodimerization, counter-screen for MC4R biased agonist project, cell-based, luminescence (AID 602194;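 also: 100% = deltorphin B at 0.9 µM final and 0% = DMSO alone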)). Conditions: U2OS PathHunter beta-arrestin, beta-gal luminescence; at 9.2 µM; hits give high values; percent of deltorphin B response, DMSO zero.
Sequence of Mu-type opioid receptor (Homo sapiens) + Delta-type opioid receptor (Homo sapiens) (P35372 whole entry, looked up): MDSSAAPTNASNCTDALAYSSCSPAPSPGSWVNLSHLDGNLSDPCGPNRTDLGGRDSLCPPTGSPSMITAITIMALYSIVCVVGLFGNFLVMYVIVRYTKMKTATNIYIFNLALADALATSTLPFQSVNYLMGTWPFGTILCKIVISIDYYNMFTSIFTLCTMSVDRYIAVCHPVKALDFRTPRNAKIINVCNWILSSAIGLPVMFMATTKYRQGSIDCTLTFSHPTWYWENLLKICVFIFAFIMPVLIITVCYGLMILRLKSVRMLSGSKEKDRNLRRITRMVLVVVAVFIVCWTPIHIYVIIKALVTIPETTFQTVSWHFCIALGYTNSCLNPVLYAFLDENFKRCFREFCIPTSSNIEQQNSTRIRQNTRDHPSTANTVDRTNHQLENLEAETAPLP
Sequence of Mu-type opioid receptor (Homo sapiens) + Delta-type opioid receptor (Homo sapiens) (P41143 whole entry, looked up): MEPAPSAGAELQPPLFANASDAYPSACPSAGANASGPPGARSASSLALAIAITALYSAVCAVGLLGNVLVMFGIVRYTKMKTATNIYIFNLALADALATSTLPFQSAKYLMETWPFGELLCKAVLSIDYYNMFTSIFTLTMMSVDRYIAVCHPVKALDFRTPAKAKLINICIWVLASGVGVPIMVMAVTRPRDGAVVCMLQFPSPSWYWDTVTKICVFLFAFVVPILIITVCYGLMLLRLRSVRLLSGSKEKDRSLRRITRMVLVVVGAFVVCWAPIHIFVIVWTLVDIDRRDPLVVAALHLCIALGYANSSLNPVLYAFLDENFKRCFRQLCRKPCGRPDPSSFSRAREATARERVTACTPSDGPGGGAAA
Outline: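 Test system: U2OS Mu-Delta cell line / Compound: single dose, 9.2 µM final nominal compound concentration / Schedule: 3 h compound exposure at 37 °C, 1 h room-temperature readout / Technique: luminescence / Measure: mean % activation versus DMSO and Deltorphin B wells / Control set: high Deltorphin B 0.9 µM, low DMSO alone / Replicates: triplicate wells per compound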
With Cc1ccc(C(=O)Nc2ccc(NC(=O)c3cccs3)cc2)c(C)c1 the activation was 6.51%.
In the case of Cc1cccc(C)c1OC(=O)CSc1nnc(-c2ccccc2)o1, the activation is reported as 3.88%.
Work on Cc1cc(C)cc(C(=O)OCC(=O)NCCNC(=O)COC(=O)c2cc(C)cc(C)c2)c1 yielded an activation of 3.35%.
Work on COc1ccc(C(N)c2csc(NC(=O)Nc3cccc(C(F)(F)F)c3)n2)cc1 (stereo not given) yielded an activation of 13.5%.
CCCOc1ccc(C(=O)C(CCC(CNCC)C(=O)c2ccc(OCCC)cc2)CNCC)cc1 (stereo not given) was tested, and the activation was 17.3%.
O=C(OCc1cn(-c2ccc(Cl)c(Cl)c2)nn1)c1ccccc1Cl was tested, and the activation was 3.56%.
In the case of CN(C)C(=O)c1cccc(-c2cnc3c(NC=O)cc(-c4ccc(F)cc4)cn23)c1, the activation is reported as 1.45%.
In the case of CCN1C[C@@H]2[C@@H]3C(=O)N(Cc4ccccc4)C(=O)[C@@H]3[C@](Cc3ccccc3)(C(=O)OC)N2C1=NC1CCCCC1, the activation is reported as 5.52%.
For CCCCN1CC(C)(C)[C@H](CC(=O)Nc2ccc(Br)cc2)C1=O, the activation was 4.9%.
Cc1c(-c2ccccc2)n[nH]c1C(=O)N=Nc1c(O)[nH]c2ccccc12 was tested, and the activation was 8.27%.
N#CCC(=O)N/N=C/c1cn(Cc2ccc3ccccc3c2)c2ccccc12 was tested, and the activation was 25.5% (active).
CCOC(=O)c1c(-c2ccccc2)oc2cc(Br)c(O)c(C=O)c12 was tested, and the activation was 3.34%.
Compound CCN(CC)c1ccc(C(=O)N/N=C/c2ccc(N3CCOCC3)cc2)cc1 has an activation of 13.2%.
COc1ccc(C(=O)n2nc(-c3ccc(C)cc3)nc2N)cc1OC was tested, and the activation was 4.64%.
CCN(CC)S(=O)(=O)c1ccc(C)c(NC(=O)COc2ccc(Br)cc2Cl)c1 was tested, and the activation was 6.67%.
In the case of COc1ccc(CC(N)c2csc(NC(=O)NC(c3ccccc3)c3ccccc3)n2)cc1 (stereo not given), the activation is reported as 27.4% (active).
For CCOc1ccc(/C=C/C(=O)OCC(=O)c2ccccc2OC)cc1OC, the activation was 3.55%.
CCc1ccc2c(c1)cc(CN(C(=S)Nc1ccccc1Cl)C1CC1)c1nnnn12 was tested, and the activation was 2.95%.
With CC(=O)c1cccc(-c2cnc3c(NC=O)cc(-c4ccc(N(C)C)cc4)cn23)c1 the activation was 2.52%.
Work on COCCNc1nc(Nc2ccccc2Cl)c2sc(-c3ccccc3)cc2n1 yielded an activation of 5.13%.
With Cc1ccccc1NC(=O)c1ccc(COc2ccc3c(C)cc(=O)oc3c2)cc1 the activation was 12.7%.
For COc1cc(NC(=O)c2cncc(-c3ccc(C#N)cc3)c2)cc(C(=O)Nc2cccc(C(F)(F)F)c2)c1, the activation was 5.39%.
In the case of O=C(Nc1nc(-c2ccc(-c3ccccc3)cc2)cs1)c1cnccn1, the activation is reported as 2.08%.
Cc1csc(NC(=O)c2ccc(-c3ccc(Cl)cc3Cl)o2)n1 gave an activation of 5.41%.
COc1cc(/C=C(\C#N)C(=O)Nc2ccc3ccccc3c2)c([N+](=O)[O-])cc1OC gave an activation of 10.3%.
In the case of O=C(CCCN1C(=O)/C(=C\c2ccco2)SC1=S)Nc1cccc2ccccc12, the activation is reported as 4.3%.
O=C(CCCn1c(SCC(=O)c2ccc(F)cc2)nc2ccccc2c1=O)NCc1ccco1 was tested, and the activation was 33.1% (active).
COc1ccc(-c2cc(NC=O)c3ncc(-c4ccccc4)n3c2)cc1OC was tested, and the activation was 3.12%.
CCCCCCCCCCOC(=O)Cn1c(COc2cccc(OC)c2)[n+](C)c2ccccc21 was tested, and the activation was 19.9% (active).
Cc1ccc(-n2nc(C)c(/C=N/NC(=O)c3cccs3)c2Cl)cc1 showed an activation of 7.37%.
Cc1ccc(Nc2nnc(SCc3ccccc3)s2)cc1 showed an activation of 8.17%.
In the case of O=C(NC(c1ccc(-c2ccccc2)cc1)c1cnccn1)C1CCN(CCOc2ccc(Cl)cc2Cl)CC1 (stereo not given), the activation is reported as 9.53%.
COc1cccc2sc(N(CCCN(C)C)C(=O)C(c3ccccc3)c3ccccc3)nc12 showed an activation of 9.67%.
In the case of CC(=O)Nc1ccc(-c2csc(NC(=O)Nc3ccccc3)n2)cc1, the activation is reported as 4.45%.
Compound O=C1N/C(=C/c2cccn2-c2ccccc2)C(=O)N1c1cccc(Cl)c1 has an activation of 6.05%.
COc1cccc(CNC(=O)c2nnn(CC(=O)Nc3cc(Cl)ccc3C)c2N)c1 gave an activation of 11.8%.
Work on Cc1ccc(NC(=O)Nc2ccccc2)c(Br)c1 yielded an activation of 7.33%.
CN(C)CCNC(=O)c1cccc(-c2cnc3c(NC=O)cc(-c4cccc(C(F)(F)F)c4)cn23)c1 was tested, and the activation was 7.61%.
Work on COC(=O)c1nc2n(n1)C(c1ccc([N+](=O)[O-])cc1)C(C(=O)Nc1ccc(Cl)cc1)=C(C)N2 (stereo not given) yielded an activation of 3.4%.
For CCN(CC)C(=O)Oc1ccc(Br)cc1C(=O)Nc1ccc(F)c(Cl)c1, the activation was 3.45%.
